Data reported in PubChem BioAssay.
The source made the active and inactive calls. Rule as the data show it, unless noted: active = inhibition above about 30%; inactive = the rest.

What was measured:
[1] = reducers of endogenous Her2 protein level, primary screen, SKBR3 breast tumor cells, AlphaScreen, ATP viability (AID 461;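 active = Her2 level under about 52% in both replicate screens, with viability over 70% of control, limit read from the data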;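 as to Her2 level: lower value means less Her2 protein in the cells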;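 as to viability: percent of carrier control wells set as 100% viability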); settings: 18-24 h, measured here: SKBR3 viability, ATP luminescence, at 10 µM
[2] = target: Receptor tyrosine-protein kinase erbB-2 (Homo sapiens) (UniProt P04626); experiment: as above; settings: 18-24 h, at 10 µM, stronger effect = lower value
Receptor tyrosine-protein kinase erbB-2 (Homo sapiens), sequence (P04626 whole entry, looked up): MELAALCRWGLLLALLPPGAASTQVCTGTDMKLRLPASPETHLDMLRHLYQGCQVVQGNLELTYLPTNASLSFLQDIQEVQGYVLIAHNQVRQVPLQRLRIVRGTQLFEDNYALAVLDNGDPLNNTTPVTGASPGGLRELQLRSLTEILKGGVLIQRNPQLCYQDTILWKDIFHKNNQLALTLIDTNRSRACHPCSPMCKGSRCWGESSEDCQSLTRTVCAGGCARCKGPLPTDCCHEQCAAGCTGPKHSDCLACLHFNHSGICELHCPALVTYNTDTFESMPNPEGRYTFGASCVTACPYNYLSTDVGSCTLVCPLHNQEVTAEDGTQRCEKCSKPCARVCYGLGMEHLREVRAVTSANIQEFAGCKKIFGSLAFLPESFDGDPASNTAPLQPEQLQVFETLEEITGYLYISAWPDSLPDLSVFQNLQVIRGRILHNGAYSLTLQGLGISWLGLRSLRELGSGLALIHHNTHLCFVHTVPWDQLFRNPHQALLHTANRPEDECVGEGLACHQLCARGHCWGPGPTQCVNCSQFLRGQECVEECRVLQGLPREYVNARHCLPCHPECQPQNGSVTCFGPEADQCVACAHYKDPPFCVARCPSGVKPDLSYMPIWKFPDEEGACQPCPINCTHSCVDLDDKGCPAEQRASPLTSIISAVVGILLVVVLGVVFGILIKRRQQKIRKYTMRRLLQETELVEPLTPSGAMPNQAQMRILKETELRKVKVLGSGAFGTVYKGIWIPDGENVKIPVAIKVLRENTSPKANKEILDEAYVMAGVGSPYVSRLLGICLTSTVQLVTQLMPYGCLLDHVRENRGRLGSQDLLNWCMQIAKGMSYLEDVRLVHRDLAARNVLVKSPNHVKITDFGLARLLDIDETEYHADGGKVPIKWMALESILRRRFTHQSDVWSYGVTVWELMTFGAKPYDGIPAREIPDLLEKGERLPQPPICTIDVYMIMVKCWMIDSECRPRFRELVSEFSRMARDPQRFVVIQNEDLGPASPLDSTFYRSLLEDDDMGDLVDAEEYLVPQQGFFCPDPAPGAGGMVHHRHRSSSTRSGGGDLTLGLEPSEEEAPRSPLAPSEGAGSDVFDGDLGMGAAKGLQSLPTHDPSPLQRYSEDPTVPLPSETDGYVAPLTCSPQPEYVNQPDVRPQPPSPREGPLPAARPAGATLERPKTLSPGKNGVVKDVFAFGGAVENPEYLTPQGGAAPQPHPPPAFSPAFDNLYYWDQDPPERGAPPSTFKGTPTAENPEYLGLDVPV

[3] = SK-BR-3 cell growth inhibitors, pilot screen, 24 h, human (AID 572;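 active = viability at or below 10% of carrier control in both of two separate runs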;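 also: compound exposure lasted between 18 and 24 h rather than exactly 24 h; 100% = carrier-treated control wells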); settings: SK-BR-3 viability, CellTiter-Glo luminescence, at 10 µM, stronger effect = lower value
[4] = HUVEC growth inhibition – cell-based, human, primary screen (AID 575;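 active = viability at or below 30% in both replicate assays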;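 also: 100% = median of untreated cell wells with 0.1% DMSO on each plate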); settings: HUVEC proliferation, CellTiter-Glo luminescence, 72 h; at 10 µM; stronger effect = lower value
Procedure, shortened: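 Test system – primary HUVEC, no more than 12 passages · Dosing – one dose, 10 µM final, 0.1% DMSO · Times – 72 h treatment at 37 °C · Measured by – ATP-based CellTiter-Glo luminescent read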

[5] = growth inhibitors of H69AR lung tumor, primary screen, human, duplicate replicates (AID 580;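 active = viability at or under a set limit in both replicates, limit being median viability minus 3 SD, cut at about 48% in these data, passing the limit was not always enough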;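 also: 100% = mean luminescence of untreated wells and 0% = no signal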); settings: H69AR lung tumor cells viability, ATP luminescence, 72 h; at 10 µM; stronger effect = lower value
[6] = reversal of MRP1-mediated doxorubicin resistance, pilot screen, H69AR cells, doxorubicin co-treatment (AID 601;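 active = viability loss from added drug above about 55%, and viability with drug at most 40%, in both replicates, limit read from the data, passing the limit was not always enough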); settings: CellTiter-Glo, 72 h, at 10 µM; for differential viability (reversal): stronger effect = higher value
[7] = 384-well plate pilot, post-Golgi transport modulator project, inhibition of yeast transport mutant growth (AID 636; in the data active = inhibition above about 31%); settings: absorbance 615 nm, about 18 h, stronger effect = higher value
[8] = growth suppression of yeast trafficking mutant, preliminary HTS, modulators of trafficking downstream of Golgi apparatus project, 1536-format plate, OD 615 nm (AID 637); settings: yeast transport mutant growth, absorbance 615 nm, 18 h; stronger effect = higher value
[9] = H69AR cells + 2 uM doxorubicin, measured here: viability with 2 uM doxorubicin, stronger effect = lower value
[10] = H69AR cells, compound alone cytotoxicity

Structure (SMILES) | viability [1] [%] | Her2 level [2] | viability [3] | viability [4] | viability [5] | differential viability (reversal) ([6]; H69AR cells + 2 uM doxorubicin) | viability [6, 9] [%] | viability [6, 10] [%] | inhibition [7] | inhibition [8]
CCOC(=O)c1sc(NC(=O)CSc2nnc3c4ccccc4n(CC)c3n2)nc1C | 83.5 | 104% (inactive) | 83.5% (inactive) | 104% (inactive) | 96.2% (inactive) | -0.44% (inactive) | 96.7 | 96.2 | 1.67% (inactive) | -3.33% (inactive)
COc1ccccc1C(=O)n1nc(-c2ccc(Cl)cc2)nc1N | 90 | 74.5% (inactive) | 90% (inactive) | 78.7% (inactive) | 71.2% (inactive) | -13.7% (inactive) | 84.9 | 71.2 | -5.06% (inactive) | -8.5% (inactive)
O=C(NCc1ccco1)c1csc(Nc2ccccc2Cl)n1 | 70.5 | 97.5% (inactive) | 70.5% (inactive) | 60.5% (inactive) | 78.2% (inactive) | -1.24% (inactive) | 79.4 | 78.2 | -8.24% (inactive) | -5.25% (inactive)
Cc1nc2sc(C(c3ccc(Br)cc3)N3CC(C)OC(C)C3)c(O)n2n1 (stereo not given) | 80 | 112% (inactive) | 80% (inactive) | 109% (inactive) | 105% (inactive) | 15.2% (inactive) | 90.2 | 105 | -2.21% (inactive) | -3.44% (inactive)
CC(=O)c1c(C)nn(CC(O)COc2ccc3c(c2)CCC3)c1C (stereo not given) | 93.5 | 105% (inactive) | 93.5% (inactive) | 94.4% (inactive) | 87.4% (inactive) | 3.44% (inactive) | 83.9 | 87.4 | 1.33% (inactive) | -6.03% (inactive)
CC(C)(C)n1nnnc1CN1CCN(C2CCCC2)CC1 | 84 | 84% (inactive) | 84% (inactive) | 101% (inactive) | 104% (inactive) | 3.04% (inactive) | 101 | 104 | -7.7% (inactive) | -2.3% (inactive)
CCSc1nnc(-c2cccs2)o1 | 89 | 106% (inactive) | 89% (inactive) | 87.3% (inactive) | 92.3% (inactive) | -4.3% (inactive) | 96.6 | 92.3 | -0.13% (inactive) | -2.83% (inactive)
COc1ccccc1-c1cc(C(=O)NCCCn2ccnc2)no1 | 82 | 80% (inactive) | 82% (inactive) | 88.5% (inactive) | 97.4% (inactive) | 14.3% (inactive) | 83.1 | 97.4 | -7.03% (inactive) | -2.17% (inactive)
Cc1ccc(-c2nnc3ccc(SCC(=O)NCc4ccco4)nn23)cc1 | 100 | 87.5% (inactive) | 100% (inactive) | 89% (inactive) | 93.2% (inactive) | 9.33% (inactive) | 83.9 | 93.2 | -5.41% (inactive) | -8.33% (inactive)
O=C(Nc1ccccc1)c1ccc(NCC2CCCO2)c(S(=O)(=O)N2CCOCC2)c1 (stereo not given) | 87 | 95% (inactive) | 87% (inactive) | 102% (inactive) | 90% (inactive) | 4.29% (inactive) | 85.7 | 90 | -3.16% (inactive) | -5.87% (inactive)
COc1ccccc1CNC(=O)C1CCCN(S(=O)(=O)c2cnc[nH]2)C1 (stereo not given) | 94 | 102% (inactive) | 94% (inactive) | 105% (inactive) | 109% (inactive) | 16.7% (inactive) | 92.3 | 109 | 1.47% (inactive) | -0.98% (inactive)
CCOC(=O)c1ccccc1NC(=O)CSc1nc2c(c(=O)n(C)c(=O)n2C)n1C | 100 | 92% (inactive) | 100% (inactive) | 101% (inactive) | 92.4% (inactive) | 6.47% (inactive) | 85.9 | 92.4 | -1.58% (inactive) | 0.16% (inactive)
CC1CCN(C(=O)CSc2nc3ccccc3[nH]2)CC1 | 82 | 99.5% (inactive) | 82% (inactive) | 91.8% (inactive) | 109% (inactive) | 14.7% (inactive) | 94.6 | 109 | 0.26% (inactive) | 6% (inactive)
N#Cc1c(N2C(=O)C3C4C=CC(C4)C3C2=O)sc2c1CCC2 (stereo not given) | 91.5 | 86.5% (inactive) | 91.5% (inactive) | 91% (inactive) | 90.3% (inactive) | -10.1% (inactive) | 100 | 90.3 | -5.07% (inactive) | -2.62% (inactive)
CCOC(=O)c1sc(C)c2c1NC(C)(c1cccs1)NC2=O (stereo not given) | 105 | 96.5% (inactive) | 105% (inactive) | 83.6% (inactive) | 82.5% (inactive) | -8.16% (inactive) | 90.6 | 82.5 | -1.73% (inactive) | -6.94% (inactive)
Nc1nonc1NC(=O)CSc1nc2ccccc2s1 | 86 | 110% (inactive) | 86% (inactive) | 91.2% (inactive) | 90.8% (inactive) | 4.11% (inactive) | 86.7 | 90.8 | 6.18% (inactive) | -8% (inactive)

Structure (SMILES) | viability [1] [%] | Her2 level [2] | viability [3] | viability [4] | viability [5] | differential viability (reversal) ([6]; H69AR cells + 2 uM doxorubicin) | viability [6, 9] [%] | viability [6, 10] [%] | inhibition [7] | inhibition [8]
Cc1ccc(Nc2cc(-n3nc(C)cc3C)ncn2)cc1 | 96.5 | 97% (inactive) | 96.5% (inactive) | 70.7% (inactive) | 74.8% (inactive) | -7.74% (inactive) | 82.6 | 74.8 | -0.26% (inactive) | -1.97% (inactive)
COCCCNC(=O)CCc1nc2cccnc2n1Cc1ccc(OC)cc1 | 110 | 106% (inactive) | 110% (inactive) | 115% (inactive) | 99.2% (inactive) | 4.86% (inactive) | 94.3 | 99.2 | -7.03% (inactive) | 1.83% (inactive)
COc1ccc(OC)c(S(=O)(=O)Nc2ccccc2C(=O)O)c1 | 109 | 100% (inactive) | 109% (inactive) | 98.3% (inactive) | 99% (inactive) | 11.8% (inactive) | 87.2 | 99 | -4.4% (inactive) | 0.16% (inactive)
Cc1cnc(C(=O)Nc2ccc(-n3cnnn3)cc2)cn1 | 100 | 98.5% (inactive) | 100% (inactive) | 101% (inactive) | 105% (inactive) | 16.4% (inactive) | 88.9 | 105 | -4.93% (inactive) | -4.68% (inactive)
N#Cc1nc(-c2ccco2)oc1N1CCN(c2cccc(Cl)c2)CC1 | 87 | 85.5% (inactive) | 87% (inactive) | 90.1% (inactive) | 90% (inactive) | -5.21% (inactive) | 95.2 | 90 | -4.13% (inactive) | 4.29% (inactive)
O=S1(=O)CC(N2CCCCC2)C(N2CCCCC2)C1 (stereo not given) | 104 | 91.5% (inactive) | 104% (inactive) | 108% (inactive) | 95.3% (inactive) | 16.9% (inactive) | 78.3 | 95.3 | -2.99% (inactive) | 1.27% (inactive)
Cc1ccc2c(CNCc3ccco3)cc(=O)oc2c1 | 117 | 94.5% (inactive) | 117% (inactive) | 84.1% (inactive) | 93.5% (inactive) | 11.5% (inactive) | 81.9 | 93.5 | -1.07% (inactive) | -4.03% (inactive)
COc1cccc(N2CCN(Cc3nc(N)nc(Nc4ccccc4OC)n3)CC2)c1 | 124 | 92% (inactive) | 124% (inactive) | 107% (inactive) | 77.4% (inactive) | -7.01% (inactive) | 84.4 | 77.4 | -3.95% (inactive) | 1.13% (inactive)
COc1cc(NC(=O)c2cc(OC)c(OC)c(OC)c2)c(OC)cc1NC(=O)CN1CCCCC1 | 86.5 | 68.5% (inactive) | 86.5% (inactive) | 67.9% (inactive) | 65.9% (inactive) | -11.7% (inactive) | 77.6 | 65.9 | -5.27% (inactive) | -7.5% (inactive)
CN1C(=O)C(CC(=O)N2CCN(C(c3ccccc3)c3ccccc3)CC2)N(C)C1=O (stereo not given) | 90.5 | 83% (inactive) | 90.5% (inactive) | 89.1% (inactive) | 81.9% (inactive) | -14% (inactive) | 95.9 | 81.9 | 0.26% (inactive) | -3.67% (inactive)
CCN1CCN(S(=O)(=O)Cc2ccccc2)CC1 | 116 | 114% (inactive) | 116% (inactive) | 105% (inactive) | 91.4% (inactive) | -0.695% (inactive) | 92.1 | 91.4 | 1.62% (inactive) | 12.9% (inactive)
COc1ccc2nc(SCC(=O)NC(C)C)[nH]c2c1 | 104 | 106% (inactive) | 104% (inactive) | 102% (inactive) | 96.4% (inactive) | 4.97% (inactive) | 91.4 | 96.4 | 3.25% (inactive) | -10.8% (inactive)
C=CCSc1nc(N)c(C(=O)Nc2ccccc2C)cc1C(N)=O | 93 | 121% (inactive) | 93% (inactive) | 99.9% (inactive) | 87.4% (inactive) | -2.21% (inactive) | 89.6 | 87.4 | 4.42% (inactive) | 4.67% (inactive)
CCn1c(SCC(=O)Nc2ccc(C(C)=O)cc2)nc2ccccc21 | 90 | 77% (inactive) | 90% (inactive) | 57% (inactive) | 83.1% (inactive) | -3.56% (inactive) | 86.7 | 83.1 | -1.45% (inactive) | -3.45% (inactive)
FC(F)(F)c1cc(-c2ccco2)nc(N2CCOCC2)n1 | 86 | 80.5% (inactive) | 86% (inactive) | 69.1% (inactive) | 92.4% (inactive) | 18.6% (inactive) | 73.8 | 92.4 | -6.93% (inactive) | 7.21% (inactive)
